{"source": "PubChem BioAssay AID588746", "about": "(Vanderbilt Specialized Chemistry Center, 2011)", "biological_target": "Muscarinic acetylcholine receptor M2 (Homo sapiens) (UniProt P08172)", "sequence (P08172 whole entry, looked up)": "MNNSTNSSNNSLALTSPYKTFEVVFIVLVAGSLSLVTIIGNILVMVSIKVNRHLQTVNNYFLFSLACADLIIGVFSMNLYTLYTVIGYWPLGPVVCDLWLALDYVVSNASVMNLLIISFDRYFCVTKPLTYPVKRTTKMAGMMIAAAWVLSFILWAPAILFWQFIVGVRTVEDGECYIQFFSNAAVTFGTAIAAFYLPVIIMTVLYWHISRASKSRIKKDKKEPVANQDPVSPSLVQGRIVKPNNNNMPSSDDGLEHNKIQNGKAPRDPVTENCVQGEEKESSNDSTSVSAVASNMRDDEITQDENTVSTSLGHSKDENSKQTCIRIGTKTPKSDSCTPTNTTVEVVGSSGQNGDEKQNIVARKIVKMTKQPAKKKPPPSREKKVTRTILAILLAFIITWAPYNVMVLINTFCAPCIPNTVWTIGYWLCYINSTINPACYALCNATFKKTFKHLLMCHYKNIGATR", "experiment": "potentiation of ACh at human M2 – CHO Gqi5 cells, calcium fluorescence, counter-screen, dose response (AID 588746)", "conditions": "CHO hM2/Gqi5 calcium mobilization, Fluo-4 fluorescence", "summary_of_the_method": "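Test system: hM2/Gqi5 CHO cells; Benchmarks: 1 mM ACh maximum; Times: compound 144 s before ACh EC20, EC80 86 s later, 37 °C; Measure: % of maximal ACh response and EC50; Measured by: Fluo-4 calcium kinetic read; Probe or stimulus: acetylcholine at EC20, followed by acetylcholine at EC80.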", "note": "The source made the active and inactive calls.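 The calls were made as follows: active = a clear concentration-dependent response in the calcium flux assay, with a fitted half-maximal potency; inactive = the rest.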", "data": [{"compound": "Cc1nc2sc(C(=O)NCc3cccnc3)c(N)c2c(C)c1Cl", "values": [{"measurement": "percent of ACh max response", "setting": "at 45.3 µM (top of the series)", "result": "inactive"}]}, {"compound": "Cc1nc2sc(C(=O)NCc3ccccc3)c(N)c2c(C)c1Cl", "values": [{"measurement": "percent of ACh max response", "setting": "at 37.4 µM (top of the series)", "result": "inactive"}]}, {"compound": "Cc1nc2sc(C(=O)NCc3cccc(F)c3F)c(N)c2c(C)c1Cl", "values": [{"measurement": "percent of ACh max response", "setting": "at 30 µM (top of the series)", "result": "inactive"}]}, {"compound": "Cc1nc2sc(C(=O)NCCc3ccncc3)c(N)c2c(C)c1Cl", "values": [{"measurement": "percent of ACh max response", "setting": "at 30 µM (top of the series)", "result": "inactive"}]}, {"compound": "Cc1nc2sc(C(=O)NCc3ccncc3)c(N)c2c(C)c1Cl", "values": [{"measurement": "percent of ACh max response", "setting": "at 45.3 µM (top of the series)", "result": "inactive"}]}, {"compound": "Cc1nc2sc(C(=O)NCc3ccncn3)c(N)c2c(C)c1Cl", "values": [{"measurement": "percent of ACh max response", "setting": "at 30 µM (top of the series)", "result": "inactive"}]}, {"compound": "Cc1nc2sc(C(=O)NCc3nccs3)c(N)c2c(C)c1Cl", "values": [{"measurement": "percent of ACh max response", "setting": "at 30 µM (top of the series)", "result": "inactive"}]}, {"compound": "Cc1nc2sc(C(=O)NCc3ccc4c(c3)OCO4)c(N)c2c(C)c1Cl", "values": [{"measurement": "percent of ACh max response", "setting": "at 36.8 µM (top of the series)", "result": "inactive"}]}, {"compound": "Cc1nc2sc(C(=O)NC3CC3)c(N)c2c(C)c1Cl", "values": [{"measurement": "EC50", "result": 0.548, "unit": "µM"}]}]}
